TRPC4 block – inhibitors of mouse TRPC4 channel, primary screen, Fluo4 calcium, HEK293 TRPC4beta/mu-opioid cells. DAMGO-evoked Fluo4 calcium flux; stronger effect = lower value. B-score at 10 µM. 0.39% of 300,000 active. AID 2247, 2010;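 active means B-score over 3 SD under the library average, no early fluorescence shift, positive overall ratio signal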
Target sequence (Q9QUQ5 whole entry, looked up): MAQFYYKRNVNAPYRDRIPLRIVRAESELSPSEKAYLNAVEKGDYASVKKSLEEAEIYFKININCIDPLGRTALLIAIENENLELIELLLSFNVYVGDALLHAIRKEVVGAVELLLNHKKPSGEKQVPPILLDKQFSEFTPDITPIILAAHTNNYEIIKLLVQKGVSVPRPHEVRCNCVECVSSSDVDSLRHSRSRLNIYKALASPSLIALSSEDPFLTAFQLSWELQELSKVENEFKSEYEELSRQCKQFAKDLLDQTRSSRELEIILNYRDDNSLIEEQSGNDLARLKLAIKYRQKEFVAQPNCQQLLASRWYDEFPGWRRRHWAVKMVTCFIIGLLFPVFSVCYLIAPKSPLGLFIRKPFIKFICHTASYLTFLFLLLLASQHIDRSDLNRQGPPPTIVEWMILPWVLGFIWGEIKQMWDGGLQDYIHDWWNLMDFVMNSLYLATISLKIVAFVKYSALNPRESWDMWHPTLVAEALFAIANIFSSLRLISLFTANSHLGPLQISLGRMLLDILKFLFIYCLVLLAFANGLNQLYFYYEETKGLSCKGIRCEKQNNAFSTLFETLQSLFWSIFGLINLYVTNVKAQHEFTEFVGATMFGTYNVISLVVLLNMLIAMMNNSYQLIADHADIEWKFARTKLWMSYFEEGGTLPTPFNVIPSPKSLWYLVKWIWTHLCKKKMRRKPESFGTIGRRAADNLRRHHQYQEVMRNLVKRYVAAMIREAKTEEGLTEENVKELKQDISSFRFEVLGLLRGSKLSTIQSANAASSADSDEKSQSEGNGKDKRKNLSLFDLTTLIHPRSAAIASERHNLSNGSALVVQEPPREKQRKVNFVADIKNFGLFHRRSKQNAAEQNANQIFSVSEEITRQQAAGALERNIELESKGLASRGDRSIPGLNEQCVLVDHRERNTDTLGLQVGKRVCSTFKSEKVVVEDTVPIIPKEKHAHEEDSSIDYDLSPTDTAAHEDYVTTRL
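Test system – stable TRPC4beta/mu-opioid receptor HEK293 cells · Probe or stimulus – DAMGO, a submaximal dose followed by a maximal one · Dosing – one concentration per compound · Signal – Fluo4 calcium fluorescence by kinetic imaging, 5 s 1 Hz baseline · Evaluation – per-well B score of integrated baseline-normalized Fluo4 ratio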
TRPC4 PAM – positive allosteric modulators of TRPC4, primary screen, cell-based, mouse TRPC4beta, HEK293 mu-opioid, Fluo-4 calcium. DAMGO EC20, Fluo-4 Ca2+ flux; stronger effect = higher value. B-score at 10 µM. 0.42% of 310,000 active. AID 2227, 2009;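 active means B-score of calcium response area above 5 SD of library B-scores, with initial fluorescence ratio within 5 SD of library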;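 further: B-score of integrated fluorescence ratio over time as area under calcium response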
TRPC6 act – mouse TRPC6 channel activators, primary screen, cell-based, HEK293, membrane potential dye; Short transient receptor potential channel 6 (Mus musculus), Q61143; HEK293-TRPC6 membrane potential dye fluorescence; stronger effect = higher value; B-score at 10 µM; 0.13% of 310,000 active;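 active means B-score of the integrated fluorescence ratio above library mean plus 3 SD, and starting fluorescence ratio within library mean plus 5 SD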;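 further: higher score means more depolarization so channel activation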
TRPC4 agonist – activators of mouse TRPC4 channel, primary screen, Fluo4 calcium, HEK293 TRPC4beta/mu-opioid cells; Short transient receptor potential channel 4 (Mus musculus), Q9QUQ5; 0.49% of 310,000 active; AID 2237, 2010; Fluo4 calcium fluorescence; stronger effect = higher value; B-score at 10 µM;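 active means B-score above 5 SD of library B-scores, and initial fluorescence ratio not above library mean plus 5 SD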;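 further: positive B-score marks a calcium rise read as TRPC4 activation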
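Test system: HEK293 cells stably co-expressing mouse TRPC4beta and mu-opioid receptor | Schedule: Fluo4 dye loading 45 min at room temperature, 110 s recording | Measured by: Kinetic Fluo4 calcium fluorescence, 5 s baseline at 1 Hz | Evaluation: B score of integrated ratio | Controls: Buffer (low) and maximal DAMGO (high)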
FID counter – compounds displacing fluorescent DNA intercalator, primary screen, artefact control for HCV NS3 helicase inhibitor project, biochemical, FID fluorescence | DNA fluorescent intercalator displacement | inhibition, % at 7.9 µM | 0.17% of 290,000 active; in the data active means inhibition above about 37%;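 further: 0% = vehicle and 100% = reference compound; higher means more ethidium bromide displaced from hairpin DNA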
TRPC6 inh – mouse TRPC6 channel inhibitors, primary screen, cell-based, HEK293, membrane potential dye. Short transient receptor potential channel 6 (Mus musculus), Q61143. ACh-evoked depolarization; stronger effect = lower value. B-score at 10 µM. 1.1% of 310,000 active. AID 2553, 2010;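 active means B-score under library mean minus 3 SD, initial fluorescence not abnormally high, positive integrated signal ratio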;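 further: B-score derived from integrated fluorescence ratio over the kinetic read; more negative B-score means stronger inhibition of depolarization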
TRPC4 sel inh 2 – second selectivity test of TRPC6 inhibitors: effect on mouse TRPC4. shares compounds with TRPC6 inh. HEK293 TRPC4/MOR, membrane potential dye fluorescence; channel activated by saturating DAMGO dose. inhibition, % at 10 µM. 42% of 920 active. AID 2776;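 active means compounds whose fluorescence signal differed from control wells by over 3 SD, either direction, in both duplicate plates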
TRPC4 spec – mouse TRPC4 modulation by TRPC6 hits, confirmation, selectivity assay for TRPC6 inhibitor project, cell-based, HEK293 TRPC4/mu-opioid, membrane potential dye. shares compounds with TRPC6 inh. membrane potential fluorescence. activity change, negative = inhibition, % at 10 µM. 61% of 920 active;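 active means rise or fall in signal beyond 3 SD of buffer-only wells in both replicate plates, either sign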;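 further: integrated kinetic ratio of fluorescence range over baseline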
HEK293 MPD ctr 2-1 – nonspecific membrane potential effects, parental HEK293, confirmation, counter-screen for TRPC6 inhibitor project, cell-based, second counter screen | shares compounds with TRPC6 inh | AID 2779, 2010 | parental HEK293 membrane potential dye fluorescence; maximal acetylcholine challenge after compound addition | 31% of 920 active | signal change vs control, % at 10 µM;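 active means membrane potential signal moving either way by over 3 SD of the maximum-effect control, in both duplicate plates, meaning non-specific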
HEK293 MPD ctr-1 – membrane potential modulation in parental HEK293, confirmation, counter-screen for TRPC6 inhibitor project, cell-based | shares compounds with TRPC6 inh | parental HEK293 membrane potential dye fluorescence | membrane potential signal change, % at 10 µM | 60% of 920 active | AID 2780, 2010;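 active means membrane potential signal shifting up or down by more than 3 SD of buffer-only wells, on both duplicate plates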
HEK293 MPD ctr-2 – parental HEK293 membrane potential modulation, confirmation, counter-screen for TRPC6 modulator project, cell-based. shares compounds with TRPC6 inh. membrane potential dye fluorescence. membrane potential signal change, % at 10 µM. 51% of 2,400 active;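 active means membrane potential signal moves up or down beyond 5 SD from buffer-only wells, on both duplicate plates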
HEK293 MPD ctr 2-2 – parental HEK293 nonspecific activity of TRPC6 modulators, second screen; 14% of 2,400 active; membrane potential dye fluorescence; after compound, maximal acetylcholine stimulation; shares compounds with TRPC6 inh; inhibition, % at 10 µM;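 active means membrane potential signal drops by more than 5 SD from the mean control signal, in both duplicate plates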;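 further: plate controls were acetylcholine ECmax control wells for no effect and buffer only wells for full effect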
TRPC4/MOR mod – TRPC4 modulation by TRPC6 hit compounds, confirmation, selectivity assay for TRPC6 modulator project, cell-based, HEK293 TRPC4/mu-opioid, membrane potential dye, mouse. shares compounds with TRPC6 inh. membrane potential fluorescence. percent change from control (negative = decrease, positive = increase), % at 10 µM. 69% of 2,400 active. AID 488927, 2010;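 active means membrane potential signal moved up or down beyond 5 SD of buffer control wells, in both duplicate plates, actives on both sides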;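 further: plate controls were assay buffer wells for no effect and DAMGO maximal-effect wells for full effect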
TRPC4 ctr inh 2 – mouse TRPC4 off-target activity of TRPC6 modulators, second screen. inhibition, % at 10 µM. 55% of 2,400 active. HEK293 TRPC4/mu-opioid, membrane potential dye fluorescence; stimulated with maximal-effect DAMGO. shares compounds with TRPC6 inh;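 active means drop in membrane potential signal beyond 5 SD of the control wells in both duplicate plates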;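 further: TRPC4 counter screen for TRPC6 hits run under conditions tuned for TRPC6 not TRPC4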
TRPC6 block conf – mouse TRPC6 channel inhibitors, confirmation, HEK293 cells, membrane potential dye, duplicate | ACh-evoked depolarization | shares compounds with TRPC6 inh | 43% of 3,300 active | inhibition, % at 10 µM;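 active means fluorescence ratio falls more than 5 SD below the full-stimulation control mean, in both duplicate runs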;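 further: integrated fluorescence ratio of peak minus minimum over baseline after agonist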
TRPC6 act confirm – mouse TRPC6 channel activators, confirmation, HEK293 cells, membrane potential dye, duplicate | 11% of 2,800 active | shares compounds with TRPC6 inh | activation, % at 10 µM | HEK293-TRPC6 membrane potential dye fluorescence, FDSS;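 active means ratio signal rise beyond 5 SD above unstimulated control wells' mean, seen in both duplicate runs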;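 further: plate controls were buffer EC0 wells for no effect and acetylcholine ECmax response for full effect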
* hit, by the source's call; i = inactive; nt = no result given. Sampled rows, rich in hits. Any-hit rate of the full collection: about 2.3%.

SMILES	TRPC4 block	TRPC4 PAM	TRPC6 act	TRPC4 agonist	FID counter	TRPC6 inh	HEK293 MPD ctr-2	HEK293 MPD ctr 2-2	TRPC4/MOR mod	TRPC4 ctr inh 2	TRPC6 block conf	TRPC6 act confirm	others
COc1cc([N+](=O)[O-])ccc1NC(=O)Nc1cnccn1	i	i	i	i	5.9	-5.51*	i	i	76.5%*	90.5%*	58.5%*	nt
CN(C)CCOC1c2ccccc2C=Cc2ccccc21	i	i	i	i	nt	-5.54*	123.5%*	84.0%*	22.5%*	41.5%*	68.0%*	nt
CCOP(=O)(OCC)c1nc(-c2ccccc2)oc1N1CCCCC1	i	i	i	i	-28.7	i	nt	nt	nt	nt	nt	nt
Cn1cc(CN2CCC(C(=O)Nc3cccc(-c4cccc(F)c4)c3)CC2)cn1	i	i	i	i	26.0	i	nt	nt	nt	nt	nt	nt
CCCCc1nnc(NC(=O)c2ccc3c(=O)n4c(nc3c2)CCC4)s1	i	i	i	i	nt	-7.42*	nt	nt	nt	nt	i	i	TRPC4 sel inh 2=i;TRPC4 spec=-15.2%*;HEK293 MPD ctr 2-1=i;HEK293 MPD ctr-1=-130.5%*
Cc1ccc(C)c(N=Cc2c(O)c3ccccc3oc2=O)c1	i	i	i	i	-15.2	i	nt	nt	nt	nt	nt	nt
c1csc(C2Nc3ccccc3-c3nc4ccccc4n32)c1 (configuration not stated)	i	i	i	i	-0.5	-6.64*	nt	nt	nt	nt	i	i	TRPC4 sel inh 2=i;TRPC4 spec=9.1%*;HEK293 MPD ctr 2-1=i;HEK293 MPD ctr-1=2.3%*

Bioassay records: PubChem, several laboratories
